Active and inactive are the calls of the source. The rule behind the calls is not given here.

Test [1] addresses Runt-related transcription factor 1 (Homo sapiens) (UniProt Q01196). The experiment in a line: Inhibition of RUNX1 in human S68 cells assessed as K-score by measuring ALDHbr cells by LSR2 cytometer. It counts as cell-based. The essentials: (§1)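 Cell lines exposed for 72 h in adherent culture to a range of concentrations centred on the MTS-derived IC50. ALDHbr proportion measured by ALDEFLUOR flow cytometry (LSR2). K-score is the linear regression coefficient, on log10-transformed doses, between the untreated condition and the dose predicted to give a 50% decrease or increase in ALDHbr proportion versus control.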

The target is the same in test [2]. The experiment in a line: Inhibition of RUNX1 in human BrCa-MZ-01 cells assessed as K-score by measuring ALDHbr cells by LSR2 cytometer. It counts as cell-based. In short, it runs like this: as §1
The target is the same in test [3]. The experiment in a line: Inhibition of RUNX1 in human SUM159 cells assessed as K-score by measuring ALDHbr cells by LSR2 cytometer. It is filed as cell-based. In short, it runs like this:
as §1

Test [4] has the same target. The experiment in a line: Inhibition of RUNX1 in human SUM149 cells assessed as K-score by measuring ALDHbr cells by LSR2 cytometer. It counts as cell-based. The essentials:
as §1

The target is the same in test [5]. The test is described as follows: Inhibition of RUNX1 in human MDA-MB-436 cells assessed as K-score by measuring ALDHbr cells by LSR2 cytometer. It is filed as cell-based. The essentials:
as §1

Test [6] concerns the target T1, Splicing factor 3B subunit 2 (Homo sapiens) (UniProt Q13435).
T1 sequence (whole entry): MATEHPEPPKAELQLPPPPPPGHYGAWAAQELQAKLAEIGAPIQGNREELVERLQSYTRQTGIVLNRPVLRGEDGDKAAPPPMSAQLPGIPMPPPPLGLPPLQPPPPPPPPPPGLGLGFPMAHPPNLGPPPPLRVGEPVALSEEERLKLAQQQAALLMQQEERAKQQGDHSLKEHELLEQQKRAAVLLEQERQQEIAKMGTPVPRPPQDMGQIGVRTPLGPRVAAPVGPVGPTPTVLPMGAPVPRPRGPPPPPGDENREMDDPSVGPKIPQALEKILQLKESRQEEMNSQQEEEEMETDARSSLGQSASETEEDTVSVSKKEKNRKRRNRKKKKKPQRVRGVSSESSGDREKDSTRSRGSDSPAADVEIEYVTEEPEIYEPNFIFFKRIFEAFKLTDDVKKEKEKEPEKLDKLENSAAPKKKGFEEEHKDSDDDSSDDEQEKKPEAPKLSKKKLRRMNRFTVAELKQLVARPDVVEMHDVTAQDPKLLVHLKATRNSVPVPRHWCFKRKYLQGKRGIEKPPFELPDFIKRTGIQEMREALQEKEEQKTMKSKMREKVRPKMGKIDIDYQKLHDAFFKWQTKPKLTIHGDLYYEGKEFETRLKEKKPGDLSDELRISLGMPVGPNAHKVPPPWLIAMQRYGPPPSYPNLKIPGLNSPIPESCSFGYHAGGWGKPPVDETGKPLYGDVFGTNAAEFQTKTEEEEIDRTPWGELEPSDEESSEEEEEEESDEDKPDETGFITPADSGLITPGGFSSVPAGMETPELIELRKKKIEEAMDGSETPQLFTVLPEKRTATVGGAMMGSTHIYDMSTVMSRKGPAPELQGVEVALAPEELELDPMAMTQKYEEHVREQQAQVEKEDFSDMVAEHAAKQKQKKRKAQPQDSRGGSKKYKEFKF
The experiment in a line: Inhibition of SF3B2 in human S68 cells assessed as K-score by measuring ALDHbr cells by LSR2 cytometer. It counts as cell-based. In short, it runs like this:
as §1

The target of test [7] is T1, Splicing factor 3B subunit 2 (Homo sapiens). The experiment in a line: Inhibition of SF3B2 in human BrCa-MZ-01 cells assessed as K-score by measuring ALDHbr cells by LSR2 cytometer. It is filed as cell-based. In short, it runs like this: as §1
The target is the same in test [8]. The experiment in a line: Inhibition of SF3B2 in human SUM159 cells assessed as K-score by measuring ALDHbr cells by LSR2 cytometer. It counts as cell-based. In short, it runs like this: as §1
Test [9] has the same target. The experiment in a line: Inhibition of SF3B2 in human SUM149 cells assessed as K-score by measuring ALDHbr cells by LSR2 cytometer. It counts as cell-based. The essentials:
as §1

Test [10] shares this target. The test is described as follows: Inhibition of SF3B2 in human MDA-MB-436 cells assessed as K-score by measuring ALDHbr cells by LSR2 cytometer. It is filed as cell-based. In short, it runs like this:
as §1

Test [11] in a line: Antitumor activity against human S68 cells assessed as K-score by measuring ALDHbr cells by LSR2 cytometer. It counts as functional. In short, it runs like this: as §1
The nature of test [12]: Antitumor activity against human BrCa-MZ-01 cells assessed as K-score by measuring ALDHbr cells by LSR2 cytometer. It counts as functional. The essentials:
as §1

The subject of test [13] is SUM-159-PT. The test is described as follows: Antitumor activity against human SUM159 cells assessed as K-score by measuring ALDHbr cells by LSR2 cytometer. It counts as functional. In short, it runs like this: as §1
The next test deals with SUM149PT. The test is described as follows: Antitumor activity against human SUM149 cells assessed as K-score by measuring ALDHbr cells by LSR2 cytometer. It counts as functional. In short, it runs like this:
as §1

In another test the test system is MDA-MB-436. The experiment in a line: Antitumor activity against human MDA-MB-436 cells assessed as K-score by measuring ALDHbr cells by LSR2 cytometer. It counts as functional. The essentials: as §1
For test [14], the system named is SUM-159-PT. The experiment in a line: Anticancer activity against human SUM159 cells assessed as decrease in primary tumor sphere formation incubated for 72 hrs by Extreme limiting dilution analysis. It counts as functional, cell-based. The essentials:
(§2)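 Cells drug-treated in adherent culture for 72 h, then plated as single cells in ultra-low attachment 96-well plates in serum-free mammary epithelium basal medium. Plating at 25/10/5/3/2/1 cells per well, 18–36 wells per condition. Wells with ≥1 sphere after 10 days scored positive. Secondary spheres were made by dissociating primary spheres. Frequency by ELDA; n = 4; pairwise chi-square test.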

The subject of test [15] is SUM-159-PT. The experiment in a line: Anticancer activity against human SUM159 cells assessed as decrease in secondary tumor sphere formation incubated for 72 hrs by Extreme limiting dilution analysis. It is filed as functional, cell-based. The essentials:
as §2

For test [16], the system named is Proteasome. The experiment in a line: Inhibition of proteasome in human S68 cells assessed as K-score by measuring ALDHbr cells by LSR2 cytometer. The conditions noted are these: condition breast cancer. The essentials:
(§3)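 Breast cancer lines exposed continuously for 72 h in adherent culture to a range of doses centred on the MTS-derived IC50 (72 h MTS, absorbance 540 nm). ALDHbr fraction measured by ALDEFLUOR flow cytometry (LSR2) with DEAB control. K-score = linear regression coefficient between untreated condition and the log10 dose at which ALDHbr proportion changes by 50% versus control.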

The test system of test [17] is Proteasome. The experiment in a line: Inhibition of proteasome in human BrCa-MZ-01 cells assessed as K-score by measuring ALDHbr cells by LSR2 cytometer. The conditions noted are these: condition breast cancer. The essentials: as §3
For test [18], the system named is Proteasome. The test is described as follows: Inhibition of proteasome in human SUM159 cells assessed as K-score by measuring ALDHbr cells by LSR2 cytometer. The settings on record: condition breast cancer. The essentials: as §3
For test [19], the system named is Proteasome. The experiment in a line: Inhibition of proteasome in human SUM149 cells assessed as K-score by measuring ALDHbr cells by LSR2 cytometer. The conditions noted are these: condition breast cancer. In short, it runs like this:
as §3

Test [20] has as its system Proteasome. The experiment in a line: Inhibition of proteasome in human MDA-MB-436 cells assessed as K-score by measuring ALDHbr cells by LSR2 cytometer. The conditions noted are these: condition breast cancer. In short, it runs like this:
as §3

Sequence of Runt-related transcription factor 1 (Homo sapiens) (Q01196 whole entry): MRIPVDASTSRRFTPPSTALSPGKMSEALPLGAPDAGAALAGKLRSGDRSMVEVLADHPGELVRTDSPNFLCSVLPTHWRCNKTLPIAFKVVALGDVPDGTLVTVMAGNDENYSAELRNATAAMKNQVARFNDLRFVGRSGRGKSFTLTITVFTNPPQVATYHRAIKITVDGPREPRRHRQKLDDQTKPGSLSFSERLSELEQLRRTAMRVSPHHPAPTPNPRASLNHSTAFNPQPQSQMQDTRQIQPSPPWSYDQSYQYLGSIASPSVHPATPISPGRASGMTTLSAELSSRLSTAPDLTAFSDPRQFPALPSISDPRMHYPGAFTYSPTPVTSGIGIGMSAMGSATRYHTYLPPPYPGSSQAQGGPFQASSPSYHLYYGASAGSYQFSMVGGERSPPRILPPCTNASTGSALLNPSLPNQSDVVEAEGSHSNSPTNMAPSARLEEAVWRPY

For the molecule `O=C1CN=C(c2ccc[nH]2)c2cc(Cl)ccc2N1`, the Activity is -0.07 in test [1]; -0.04 in test [2]; 0.09 in test [3]; -0.04 in test [4]; 0 in test [5].
As to `CO[C@]1(C)C[C@@]2(CO2)[C@H](O)[C@@H](/C=C/C(C)=C/C[C@@H]2O[C@H](C)[C@H](NC(=O)/C=C\[C@H](C)OC(C)=O)C[C@@H]2C)O1`, the Activity in test [6] is -0.16; in test [7], 0.05; in test [8] it was 0.25; in [9], -0.19; in test [10], -0.15.
On to `CCN(CC)CCCC(C)Nc1ccnc2cc(Cl)ccc12` (configuration not stated) [CHLOROQUINE], for which the Activity is given as -0.02 in test [11]; -0.02 in [12]; 0.04 in the test on SUM-159-PT [13]; -0.01 with SUM149PT; -0.06 with MDA-MB-436.
For `CC#C[C@]1(O)CC[C@H]2[C@@H]3CCC4=CC(=O)CCC4=C3[C@@H](c3ccc(N(C)C)cc3)C[C@@]21C`, the outcome with SUM-159-PT [14] and in the test on SUM-159-PT [15] was Active.
For `CC(C)C[C@H](NC(=O)[C@H](Cc1ccccc1)NC(=O)c1cnccn1)B(O)O` [BORTEZOMIB], the Activity was -0.14 with Proteasome [16]; -0.07 in the test on Proteasome [17]; 0.07 with Proteasome [18]; -0.11 with Proteasome [19]; -0.06 with Proteasome [20].

(Values after ChEMBL document CHEMBL5712908, “A genome-wide RNAi screen reveals essential therapeutic targets of breast cancer stem cells” (2019).)
